Reference: ChEMBL document CHEMBL4130618, “Paralithocins, Antimicrobial Peptides with Unusual Disulfide Connectivity from the Red King Crab, Paralithodes camtschaticus” (2018)
≈ marks a conversion by molar mass, not a printed value.

What was measured:
Assay type in all cases: functional
[1] = tested on: Escherichia coli; assay: Antibacterial activity against Escherichia coli ATCC 25922 measured after 24 hrs; details: ATCC 25922, 24 h
How it was run: (§1)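 Purified native peptide in 2-fold serial dilutions in double-distilled water (1.6–100 μM). 50 μL was mixed with an equal volume of actively growing bacteria (5 × 10^3 cells/well) in Mueller Hinton broth and incubated 24 h at 37 °C. Growth was followed by OD. MIC is the lowest concentration giving OD <50% of the water growth control, read at control OD ≈0.3.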

[2] = tested on: Pseudomonas aeruginosa; assay: Antibacterial activity against Pseudomonas aeruginosa […] measured after 24 hrs; how it was run: as §1
[3] = tested on: Yersinia ruckeri; assay: Antibacterial activity against Yersinia ruckeri CCUG 14190 measured after 72 hrs; details: CCUG 14190, 72 h
How it was run: (§2)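 Marine strains were grown in Mueller Hinton broth. Peptide in 2-fold dilutions in double-distilled water (1.6–100 μM, up to 200 μM for selected marine strains), 50 μL plus an equal volume of growing bacteria at 5 × 10^3 cells/well, 72 h at 12 °C. OD was monitored. MIC is the lowest concentration giving OD <50% of the water growth control.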

[4] = tested on: Vibrio anguillarum; assay: Antibacterial activity against Listonella anguillarum AL104 measured after 72 hrs; details: AL104, 72 h; how it was run: as §2
[5] = tested on: Aeromonas salmonicida; assay: Antibacterial activity against Aeromonas salmonicida AL2020 measured after 72 hrs; details: AL2020, 72 h; how it was run: as §2
[6] = tested on: Corynebacterium glutamicum; assay: Antibacterial activity against Corynebacterium glutamicum ATCC 13032 measured after 24 hrs; details: ATCC 13032, 24 h; how it was run: as §1
[7] = tested on: Staphylococcus aureus; assay: Antibacterial activity against Staphylococcus aureus ATCC 9144 measured after 24 hrs; details: ATCC 9144, 24 h; how it was run: as §1
[8] = tested on: Carnobacterium maltaromaticum; assay: Antibacterial activity against Carnobacterium maltaromaticum CCUG 34645 measured after 72 hrs; details: CCUG 34645, 72 h
How it was run: (§3)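 Carnobacteria were grown in modified tryptic soy broth with 5% glucose and 2% NaCl. 2-fold peptide dilutions in double-distilled water (1.6–100 μM, up to 200 μM for selected marine strains), 50 μL mixed 1:1 with growing cells (5 × 10^3/well), incubated 72 h at 12 °C. MIC is the lowest concentration with OD below 50% of the water growth control.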

[9] = tested on: Carnobacterium mobile; assay: Antibacterial activity against Carnobacterium mobile measured after 72 hrs; how it was run: as §3
[10] = tested on: Carnobacterium divergens; assay: Antibacterial activity against Carnobacterium divergens measured after 72 hrs; how it was run: as §3
[11] = tested on: Carnobacterium funditum; assay: Antibacterial activity against Carnobacterium funditum CCUG 34644 measured after 72 hrs; details: CCUG 34644, 72 h; how it was run: as §3

Compound: CC[C@H](C)[C@@H]1NC(=O)[C@H](CO)NC(=O)[C@H](CO)NC(=O)[C@@H](NC(=O)[C@H](CO)NC(=O)[C@@H]2CCCN2C(=O)[C@H](CCC(N)=O)NC(=O)[C@H](CCC(N)=O)NC(=O)[C@@H](N)Cc2c[nH]c3ccccc23)CSSC[C@@H](C(=O)N[C@@H](CCCNC(=N)N)C(=O)N[C@@H](CCCNC(=N)N)C(=O)NCC(=O)N2CCC[C@H]2C(=O)N[C@H](C(=O)N[C@@H](Cc2ccc(O)cc2)C(=O)O)[C@@H](C)CC)NC(=O)[C@H](CO)NC(=O)[C@H](C)NC(=O)[C@@H]2CSSC[C@H]3NC(=O)[C@H](C)NC(=O)[C@H](CO)NC(=O)[C@H](CCCCN)NC(=O)CNC(=O)[C@@H]4CSSC[C@H](NC(=O)[C@H](CCCNC(=N)N)NC(=O)CNC(=O)[C@H](CO)NC(=O)[C@H](Cc5ccc(O)cc5)NC(=O)[C@H](CO)NC(=O)[C@H]([C@@H](C)CC)NC3=O)C(=O)NCC(=O)N[C@@H](CSSC[C@H](NC1=O)C(=O)N[C@@H](CC(=O)O)C(=O)N[C@@H](Cc1ccc(O)cc1)C(=O)N[C@@H](CO)C(=O)N4)C(=O)N2
- MIC [1]: > 100 µM
- MIC [2]: > 100 µM
- MIC [3]: > 100 µM
- MIC [4]: > 100 µM
- MIC [5]: 200 µM (≈ 816 µg/mL)
- MIC [6]: 50 µM (≈ 204 µg/mL)
- MIC [7]: > 100 µM
- MIC [8]: 200 µM (≈ 816 µg/mL)
- MIC [9]: 100 µM (≈ 408 µg/mL)
- MIC [10]: 200 µM (≈ 816 µg/mL)
- MIC [11]: 200 µM (≈ 816 µg/mL)

Compound: H-SWLSKTAKKLENSAKKRISEGIAIAIQGGPR-OH
- MIC [1]: 1.6 µM
- MIC [2]: 1.6 µM
- MIC [3]: 0.8 µM
- MIC [4]: 1.6 µM
- MIC [5]: 3.1 µM
- MIC [6]: 1.6 µM
- MIC [7]: 100 µM
- MIC [8]: 50 µM
- MIC [9]: 6.3 µM
- MIC [10]: 25 µM
- MIC [11]: 25 µM
